Test results taken from ChEMBL document CHEMBL4152184, “NB 06: From a simple lysosomotropic aSMase inhibitor to tools for elucidating the role of lysosomes in signaling apoptosis and LPS-induced inflammation” (Eur J Med Chem, 2018).
The source made the active and inactive calls. No cut-off for these calls is given here.

How the values were obtained:
[1] = molecular target: T1, Sphingomyelin phosphodiesterase (Homo sapiens) (UniProt P17405); test: Inhibition of mmLDL-stimulated acid sphingomyelinase in human PBMC lysates up to 2 uM preincubated for 30 mins followed by mmLDL stimulation measured after 4 hrs by YO-PRO-1/Hoechst 33342 staining based assay
T1 sequence (whole entry): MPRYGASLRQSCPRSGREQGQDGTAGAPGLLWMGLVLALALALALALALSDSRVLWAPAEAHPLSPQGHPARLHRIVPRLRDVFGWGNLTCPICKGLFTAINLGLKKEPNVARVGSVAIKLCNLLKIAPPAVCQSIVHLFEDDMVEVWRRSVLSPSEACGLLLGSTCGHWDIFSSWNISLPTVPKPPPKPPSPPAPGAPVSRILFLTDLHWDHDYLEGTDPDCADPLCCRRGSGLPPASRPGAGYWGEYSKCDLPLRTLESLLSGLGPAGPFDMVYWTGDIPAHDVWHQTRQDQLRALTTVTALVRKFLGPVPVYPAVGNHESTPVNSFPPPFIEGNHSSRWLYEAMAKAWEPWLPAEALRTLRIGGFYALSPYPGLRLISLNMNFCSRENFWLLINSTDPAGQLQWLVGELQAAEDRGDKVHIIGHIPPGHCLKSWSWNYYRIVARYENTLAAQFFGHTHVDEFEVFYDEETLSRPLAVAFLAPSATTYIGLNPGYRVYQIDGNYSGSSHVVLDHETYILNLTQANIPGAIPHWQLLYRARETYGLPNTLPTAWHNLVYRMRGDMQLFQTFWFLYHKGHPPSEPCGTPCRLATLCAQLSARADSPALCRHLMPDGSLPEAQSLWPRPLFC

[2] = tested on: MONO-MAC-6; test: Upregulation of IL23A mRNA expression level in human MONO-MAC-6 cells at 5 uM incubated for 30 mins measured after 4 hrs by qRT-PCR method relative to control; format: functional
[3] = tested on: MONO-MAC-6; test: Upregulation of PTGS2 mRNA expression level in LPS-stimulated human MONO-MAC-6 cells at 5 uM preincubated for 30 mins followed by LPS stimulation measured after 1 hr by oligonucleotide array hybridization assay (reference value: 1.01); format: functional
[4] = tested on: PBMC; test: Inhibition of mmLDL-stimulated apoptosis in human PBMC assessed as apoptotic cells at 2 uM preincubated for 30 mins followed by mmLDL stimulation measured after 4 hrs by YO-PRO-1/Hoechst 33342 staining based assay (reference value: 100%); format: functional; set-up: scale not given: the % may be the effect or the level left
Procedure, shortened: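 PBMC pre-incubated 30 min with 2 μM compound, then stimulated with mmLDL (27 μg/mL; line 5) or TNFalpha (3 ng/mL; line 1) for 4 h. Apoptotic cells stained with YO-PRO-1 and all cells with Hoechst 33342. Each plate had control, stimulus, compound alone and compound plus stimulus; n = 3. Values are on a 0% (untreated control, corrected for spontaneous apoptosis) to 100% (stimulus alone) scale; means ± SE.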

[5] = tested on: MONO-MAC-6; test: Upregulation of ICAM1 mRNA expression level in human MONO-MAC-6 cells at 5 uM incubated for 30 mins measured after 1 hr by oligonucleotide array hybridization assay relative to control; format: functional
[6] = tested on: MONO-MAC-6; test: Downregulation of IL-6 mRNA expression level in LPS-stimulated human MONO-MAC-6 cells at 5 uM preincubated for 30 mins followed by LPS stimulation measured after 6 hrs by qRT-PCR method (reference value: 5.09); format: functional
[7] = tested on: MONO-MAC-6; test: Upregulation of CCL4 mRNA expression level in LPS-stimulated human MONO-MAC-6 cells at 5 uM preincubated for 30 mins followed by LPS stimulation measured after 6 hrs by oligonucleotide array hybridization assay (reference value: 6.37); format: functional
[8] = tested on: MONO-MAC-6; test: Downregulation of CCL20 mRNA expression level in LPS-stimulated human MONO-MAC-6 cells at 5 uM preincubated for 30 mins followed by LPS stimulation measured after 6 hrs by oligonucleotide array hybridization assay (reference value: 5.78); format: functional
Procedure, shortened: (§1)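 Total RNA was isolated, transcribed and labeled with DY-647 dye, then co-hybridized with DY-548-labeled cDNA from untreated cells on an inflammation oligonucleotide chip (780 gene probes). Differential expression >1.5 was taken as significant.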

[9] = molecular target: T2, Acid ceramidase (Homo sapiens) (UniProt Q13510); test: Inhibition of acid ceramidase in human PBMC assessed as ratio of C24:1-ceramide/lipid phosphate level at 10 uM incubated for 30 mins measured after 4 hrs by HPLC method; format: cell-based
T2 sequence (whole entry): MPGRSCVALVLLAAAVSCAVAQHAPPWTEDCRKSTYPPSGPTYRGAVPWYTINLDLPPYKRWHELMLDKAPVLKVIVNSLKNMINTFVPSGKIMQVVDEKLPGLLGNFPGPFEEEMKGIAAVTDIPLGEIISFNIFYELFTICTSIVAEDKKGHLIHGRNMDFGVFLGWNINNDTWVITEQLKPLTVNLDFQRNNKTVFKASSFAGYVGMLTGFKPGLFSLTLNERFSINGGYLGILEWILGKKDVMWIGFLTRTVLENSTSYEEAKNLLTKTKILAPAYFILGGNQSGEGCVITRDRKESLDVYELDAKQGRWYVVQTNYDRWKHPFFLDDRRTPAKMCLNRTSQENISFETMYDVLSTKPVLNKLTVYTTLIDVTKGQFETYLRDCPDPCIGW
Procedure, shortened: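 Human macrophages from primary culture were preincubated 30 min with 10 µM compound. They were then stimulated 4 h with mmLDL (54 µg/mL), TNFalpha (3 ng/mL) or exogenous C6-ceramide (10 µM), or left unstimulated. Individual ceramide species (C16 and C24:1) were quantified in the cell lipid extracts.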

[10] = tested on: MONO-MAC-6; test: Downregulation of ICAM1 mRNA expression level in human MONO-MAC-6 cells at 5 uM incubated for 30 mins measured after 2 hrs by oligonucleotide array hybridization assay relative to control; format: functional; procedure, shortened: as §1
[11] = tested on: MONO-MAC-6; test: Downregulation of CCL20 mRNA expression level in human MONO-MAC-6 cells at 5 uM incubated for 30 mins measured after 2 hrs by oligonucleotide array hybridization assay relative to control; format: functional; procedure, shortened: as §1
[12] = tested on: MONO-MAC-6; test: Downregulation of TNFalpha mRNA expression level in human MONO-MAC-6 cells at 5 uM incubated for 30 mins measured after 2 hrs by qRT-PCR method relative to control; format: functional
[13] = tested on: MONO-MAC-6; test: Upregulation of ICAM1 mRNA expression level in LPS-stimulated human MONO-MAC-6 cells at 5 uM preincubated for 30 mins followed by LPS stimulation measured after 1 hr by oligonucleotide array hybridization assay (reference value: 1.17); format: functional
[14] = tested on: MONO-MAC-6; test: Upregulation of IL23A mRNA expression level in LPS-stimulated human MONO-MAC-6 cells at 5 uM preincubated for 30 mins followed by LPS stimulation measured after 4 hrs by qRT-PCR method (reference value: 10.78); format: functional
[15] = tested on: MONO-MAC-6; test: Downregulation of CCL4 mRNA expression level in human MONO-MAC-6 cells at 5 uM incubated for 30 mins measured after 2 hrs by oligonucleotide array hybridization assay relative to control; format: functional; procedure, shortened: as §1
[16] = tested on: MONO-MAC-6; test: Upregulation of CXCL3 mRNA expression level in LPS-stimulated human MONO-MAC-6 cells at 5 uM preincubated for 30 mins followed by LPS stimulation measured after 2 hrs by oligonucleotide array hybridization assay (reference value: 3.24); format: functional

COc1ccc(CCN(C)CCCn2c3ccccc3c3ccccc32)cc1
inhibition [1]: inactive | fold change (FC) [2]: 1.39 | fold change (FC) [3]: 1.1 | Activity [4]: 33 - 49% | fold change (FC) [5]: 1.1 | fold change (FC) [6]: 1.1 | fold change (FC) [7]: 1.16 | fold change (FC) [8]: 1.07 | Ratio [9]: 8.71 | fold change (FC) [10]: 1.28 | fold change (FC) [11]: 1 | fold change (FC) [12]: 3.78 | fold change (FC) [13]: 1.11 | fold change (FC) [14]: 1.71 | fold change (FC) [15]: 1.05 | fold change (FC) [16]: 2.34
